Compound activity: PubChem, several laboratories
tolC growth inh: growth inhibitors of E. coli tolC mutant, primary screen, strain BW25113 ΔtolC::kan, 384-well | 65,000 tested, 2.2% active | growth inhibition, % at 10 µM (by protocol) | AID 573, 2007 | OD615;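 active = growth inhibition at or above a cutoff equal to the mean over every tested compound plus 3 SD, cut at about 60% in these data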;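 also: growth measured after 20 h incubation at 37 °C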
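Signal: optical density read at 615 nm; Assay system: E. coli ΔtolC::kan strain BW25113; Times: 20 h incubation with compound, 37 °C; Dosing: 10 µM final, single dose.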
E coli WT exp: growth inhibitors of wild-type E. coli, primary screen, strain BW25113, expanded library, OD600 | OD600 absorbance | growth inhibition, % at 100 µM | 98,000 tested, 0.15% active;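 active = growth inhibition above about 50% at one test dose, limit read from the data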;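 also: growth measured after 20 h incubation at 37 °C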
H69AR growth 86K: proliferation blockers of H69AR lung cancer cells, primary screen, cell-based, human, 86K library; viability, % at 10 µM; 85,000 tested, 6% active; H69AR lung tumor viability, ATP luminescence, 72 h; stronger effect = lower value;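 active = viability at or below 40%; inactive = viability above 40%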;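 also: multidrug resistant small cell line overexpressing MRP-1 efflux transporter; 100% = mean luminescence of untreated control wells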
HUVEC inhibit: inhibitors of HUVEC proliferation, primary screen, cell-based, 384-well | CellTiter-Glo luminescence, 72 h; stronger effect = lower value | 86,000 tested, 1.1% active | viability, % at 10 µM (by protocol) | AID 648, 2007;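 active = viability at or below 30%; inactive = viability above 30%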;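 also: 100% = median luminescence of DMSO-only cell control wells on each plate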
Lung fibro prol: antiproliferative effect on LL 47 fibroblasts – human, LL 47 cells, CellTiter-Glo luminescence, primary screen | LL 47 human lung fibroblast viability, ATP luminescence; stronger effect = lower value | viability, % at 10 µM | 85,000 tested, 1.1% active;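 active = viability at or below 50% in the single dose screen; inactive = viability above 50%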;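 also: compound exposure lasted 72 h before the ATP readout; 100% = median luminescence of untreated cell-only wells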
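Test system: LL 47 human lung fibroblasts; Quantity: 1,150 cells/well; Buffer or medium: IMEM plus 15% FBS; Dosing: tenfold compound dosing solution, DMSO at 0.1%; Timing: overnight cell rest, 72 h compound treatment at 37 °C; Detection: ATP-based CellTiter-Glo luminescent readout; Read-out basis: viability percentage against median untreated-cell control; Controls: cell-only wells, no compound.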
Jurkat viability: cytotoxicity toward Jurkat T cells, primary screen, cytotoxicity control, cell-based, Jurkat E6.1, 60K MLSMR library | Jurkat E6.1 viability, ATP luminescence, 48 h | inhibition, % at 4 µM | 56,000 tested, 1.2% active;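 active = inhibition above the mean inhibition of all tested compounds plus 3 SD, cut at about 28% in these data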
An asterisk follows results filed as active; . = not tested or not shown. An excerpt weighted towards active compounds, which were near 6.4% of everything screened.

SMILES | tolC growth inh | E coli WT exp | H69AR growth 86K | HUVEC inhibit | Lung fibro prol | Jurkat viability
Cc1ccc(-c2nnc(Nc3ccccc3)c3ccccc23)cc1S(=O)(=O)NCC1CCCO1 (configuration not stated) | . | -8 | . | . | . | .
Cc1ccc(CSC2=Nc3ccccc3C3=NC(CC(=O)NCc4ccco4)C(=O)N23)cc1 (configuration not stated) | 13 | -2 | 29* | 79 | 101 | 6
COc1ccc(-c2cc(N)n(S(=O)(=O)c3ccc(F)cc3)n2)cc1OC | . | 1 | 94 | 76 | 101 | .
CSc1nc2ccc(S(=O)(=O)N3CCCCC3)cc2s1 | . | -9 | 86 | 85 | 88 | .
Cc1ccccc1-n1c(C)nnc1SCC(=O)N1CC(=O)Nc2ccccc21 | -5 | 1 | 76 | 102 | 97 | -4
Cn1c(Cl)c(C(=O)Nc2ccc(Cl)cc2)c2ccccc21 | . | 0 | . | . | . | .
O=C(Nc1cccnc1)Nc1ccc(F)c(Cl)c1 | 49 | 61* | 86 | 92 | 106 | 0
Clc1ccc(-n2ncc3c(NCc4ccco4)ncnc32)cc1 | 2 | -11 | 12* | 75 | 80 | .
Cc1ccc(-c2cc(C(=O)Nc3cccnc3)c3ccccc3n2)o1 | 19 | -3 | 60 | 82 | 103 | 2
Cc1cc(N2C3CCC2CC(O)(c2ccc(F)cc2)C3)nc(-c2ccccc2)n1 (configuration not stated) | 100* | -5 | 26* | 60 | 56 | 8
O=C(Nc1ccc2oc(-c3ccccc3)nc2c1)c1ccncc1 | -5 | -8 | 95 | 115 | 101 | 8
COc1c(Cl)cc(-c2noc(C)c2C(=O)NC(C)C)cc1Cl | -7 | . | 101 | 105 | 97 | -2
Cc1cc(N2CCN(c3ccccc3)CC2)nc(-c2ccccc2O)n1 | . | -11 | 88 | 108 | 102 | .
Cc1ccc(-c2noc(CN(C(=O)c3cccs3)C(C)C)n2)cc1 | 15 | -2 | 88 | 108 | 108 | -1
O=C(c1ccco1)n1nc(-c2ccccc2)nc1NCc1ccco1 | -1 | -4 | 81 | 91 | 93 | -5
CC(C(=O)Nc1ccccc1Sc1ccccc1)N(c1ccccc1)S(C)(=O)=O (configuration not stated) | . | -6 | . | . | . | .
COc1ccc(CCNS(=O)(=O)c2cccc(C(=O)O)c2)cc1OC | -12 | -5 | 100 | 86 | 107 | -3
C#CCOC(=O)C(NC(=O)c1ccccc1)=C1CCCCC1 | . | -5 | 89 | 88 | 106 | .
Cc1cc(C)c2cc(C(O)c3nnnn3Cc3ccccc3)c(=O)[nH]c2c1 (configuration not stated) | 14 | 2 | 60 | 90 | 102 | 4
Nc1cc(=O)nc(SCC(=O)Nc2cccc3ccccc23)n1CCc1ccccc1 | . | -1 | . | . | . | .
Cc1ccc(S(=O)(=O)N2CCCN(S(=O)(=O)c3ccc(C(F)(F)F)cc3)CC2)cc1 | -3 | -1 | 48 | 60 | 49* | 4
COc1ccc(-c2cc(C(F)(F)F)n3ncc(C(=O)NCC4CCCO4)c3n2)cc1 (configuration not stated) | 9 | 4 | 20* | 99 | 97 | 2
C=CCn1c(-c2cccc(OC)c2)nc2nc3ccccc3nc21 | . | -9 | 34* | 82 | 93 | .
COc1ccc(-c2onc(C)c2-c2ccc(C(=O)OC(C)C)o2)c(O)c1 | 100* | -3 | 90 | 83 | 110 | -3
Cc1ccc(-c2nn3c(-c4ccco4)nnc3c3ccccc23)cc1S(=O)(=O)NCC1CCCO1 (configuration not stated) | 17 | -16 | 16* | 72 | 89 | 7
SMILES | tolC growth inh | E coli WT exp | H69AR growth 86K | HUVEC inhibit | Lung fibro prol | Jurkat viability
O=C(CN1C(=O)c2ccccc2S1(=O)=O)c1ccccc1 | 4 | . | 100 | 101 | 95 | .
CC(NC(=O)Nn1cnnc1)(C(F)(F)F)C(F)(F)F | . | 3 | 96 | 90 | 97 | .
CCCCc1cc(=O)oc2cc(C)cc(O)c12 | . | 11 | 10* | 48 | 56 | .
C#CCSc1nnc(CSc2nc3ccccc3s2)n1-c1ccccc1 | . | -12 | 3.0* | 80 | 89 | .
O=C(c1ccccc1)c1nn(-c2ccc(Cl)cc2)cc1C(=O)c1cc2ccccc2oc1=O | . | -12 | . | . | . | .
CCc1ccc(C(=O)CN(C#N)c2nc(C)cc(C)n2)cc1 | . | -7 | 60 | 55 | 92 | .
Cn1c(=O)[nH]c(=O)c2[nH]c(N(Cc3ccccc3)Cc3ccccc3)nc21 | 25 | -4 | 55 | 79 | 87 | -4
CCOc1cc(C)c(Cl)cc1S(=O)(=O)n1cnc2ccccc21 | 39 | -3 | 39* | 77 | 97 | 3
Cc1[nH]c2ccccc2c1CN1CCc2ccccc2C1 | . | 1 | 35* | 79 | 63 | .
COc1cc(Br)cc2cc(C(=O)OC3CCN(C)CC3)c(=O)oc12 | . | . | 36* | 95 | 101 | .
Cc1ccc(-n2nc(C)c3c(C)c(CCC(=O)NCc4ccccc4)c(C)nc32)cc1 | . | -8 | 32* | 66 | 77 | .
Cc1nn(-c2ccccc2)c2[nH]c(=O)c(CNCCN3CCOCC3)cc12 | 5 | -1 | 99 | 95 | 101 | 1
CC(C)OC(=O)CC(=O)CSc1nc2c(cc1C#N)CCCC2 | -9 | -4 | 68 | 89 | 102 | -1
COc1ccc(OC)c(C(=O)c2coc3ccc(O)cc23)c1 | 24 | 4 | 24* | 78 | 99 | -8
CCN1CCN(CCCOc2ccc(-c3ccccc3)cc2)CC1 | 10 | 11 | 19* | 48 | 51 | -2
O=C(Nc1ccc(F)cc1)c1nsc(Cl)c1Cl | . | . | 37* | 87 | 100 | .
NC1=NC(c2cn(-c3ccccc3)nc2-c2cccs2)n2c(nc3ccccc32)N1 (configuration not stated) | 100* | 6 | 94 | 82 | 102 | 5
Cc1ccc(CN2CCSc3ccc(C(=O)N4CCN(c5ncccn5)CC4)cc32)cc1 | 68* | -12 | 92 | 80 | 93 | -3
C=CCNC(=S)Nc1ccc2nc(C)c(C)nc2c1 | . | 2 | . | . | . | .
